This note sets out measurements from ChEMBL document CHEMBL1130181, “Importance of the C-1 substituent in classical cannabinoids to CB2 receptor selectivity: synthesis and characterization of a series of O,2-propano-delta 8-tetrahydrocannabinol analogs” (J Med Chem, 1997).

Test [1] is filed under the species Mus musculus. In words: Dissociation constant of SR-141716A determined in the presence using mouse vas deferens. In kind it is functional. A digest of the protocol: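 Mouse isolated vas deferens, electrically evoked contractions; agonist concentration–response curves run with SR-141716A at 31.62 nM or with Tween 80 vehicle. Kd from (x−1)=B/Kd, where x is the dose ratio. Dose ratios and 95% confidence limits by symmetrical (2+2) dose parallel line assay, using agonist concentration pairs on the steepest part of each curve.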

For test [2], the species on record is Mus musculus. In words: Inhibition of electrically-evoked contractions of mouse vas deferens. In kind it is functional. The method, boiled down: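 Mouse isolated vas deferens; response is drug-induced inhibition of electrically evoked contractions. Drugs mixed with 2 parts Tween 80 by weight and dispersed in 0.9% saline. EC50 with 95% confidence limits from nonlinear regression of log concentration–response curves.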

For test [3], the system named is Mus musculus. As to the kind of experiment: Rectal temperature in the mouse model, following intravenous administration (30 mg/kg), in the tail vein. It counts as functional. The method, boiled down: (§1)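 Mice dosed by tail-vein iv injection in 1:1:18 emulphor:ethanol:saline, 0.1 mL/10 g body weight. Tetrad scored for spontaneous activity, tail-flick antinociception, rectal temperature and ring immobility. Values reported as ED50 ± SE from ALLFIT analysis, or as percent effect (temperature change for RT) at the stated dose (mg/kg).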

The target in test [4] is Cannabinoid receptor (Homo sapiens) (UniProt P34972+P21554). As to the kind of experiment: Ratio of binding affinities in cannabinoid CB1 receptor against cannabinoid CB2 receptor. In kind it is protein assay. The method, boiled down:
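Ratio of Ki values. CB1 Ki from displacement of 1 nM [3H]CP-55,940 in whole-brain P2 membranes. CB2 Ki from the same radioligand on CHO cells expressing cloned human CB2. Both Ki values from […].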

Test [5] concerns Mus musculus. As to the kind of experiment: Rectal temperature in the mouse model, following intravenous administration of the compound(60 mg/kg), in the tail vein. In kind it is functional. A digest of the protocol: as §1
For test [6], the target named is Cannabinoid receptor 1 (Rattus norvegicus, UniProt P20272). In words: Binding affinity for cannabinoid receptor 1.
The test system of test [7] is Mus musculus. As to the kind of experiment: Rectal temperature in the mouse model, following intravenous administration of the compound, in the tail vein.at the dose (100 mg/kg). In kind it is functional. A digest of the protocol: as §1

Chain of Cannabinoid receptor (Homo sapiens) (P21554 whole entry, looked up): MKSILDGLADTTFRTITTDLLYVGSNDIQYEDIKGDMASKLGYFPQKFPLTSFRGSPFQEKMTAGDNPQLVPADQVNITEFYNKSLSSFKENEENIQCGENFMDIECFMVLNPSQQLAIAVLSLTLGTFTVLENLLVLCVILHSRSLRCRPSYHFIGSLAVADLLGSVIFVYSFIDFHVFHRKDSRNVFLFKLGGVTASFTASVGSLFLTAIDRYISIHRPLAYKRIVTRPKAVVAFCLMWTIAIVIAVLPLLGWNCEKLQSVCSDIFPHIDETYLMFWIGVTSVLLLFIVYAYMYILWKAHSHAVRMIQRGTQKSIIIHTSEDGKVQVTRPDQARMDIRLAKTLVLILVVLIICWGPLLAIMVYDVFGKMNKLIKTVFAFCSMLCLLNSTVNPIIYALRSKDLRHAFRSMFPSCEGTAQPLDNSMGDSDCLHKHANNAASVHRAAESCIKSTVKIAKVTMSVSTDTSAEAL
Chain of Cannabinoid receptor (Homo sapiens) (P34972 whole entry, looked up): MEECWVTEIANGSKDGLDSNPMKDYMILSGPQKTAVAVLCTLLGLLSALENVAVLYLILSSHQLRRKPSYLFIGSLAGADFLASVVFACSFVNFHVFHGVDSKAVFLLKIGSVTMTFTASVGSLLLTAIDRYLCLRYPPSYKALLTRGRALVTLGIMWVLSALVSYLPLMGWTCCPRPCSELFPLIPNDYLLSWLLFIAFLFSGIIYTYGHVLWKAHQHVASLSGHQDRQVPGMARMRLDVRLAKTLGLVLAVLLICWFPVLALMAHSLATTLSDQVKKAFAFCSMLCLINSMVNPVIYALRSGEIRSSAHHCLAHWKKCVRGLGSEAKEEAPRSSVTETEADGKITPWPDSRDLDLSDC
Chain of Cannabinoid receptor 1 (P20272 whole entry): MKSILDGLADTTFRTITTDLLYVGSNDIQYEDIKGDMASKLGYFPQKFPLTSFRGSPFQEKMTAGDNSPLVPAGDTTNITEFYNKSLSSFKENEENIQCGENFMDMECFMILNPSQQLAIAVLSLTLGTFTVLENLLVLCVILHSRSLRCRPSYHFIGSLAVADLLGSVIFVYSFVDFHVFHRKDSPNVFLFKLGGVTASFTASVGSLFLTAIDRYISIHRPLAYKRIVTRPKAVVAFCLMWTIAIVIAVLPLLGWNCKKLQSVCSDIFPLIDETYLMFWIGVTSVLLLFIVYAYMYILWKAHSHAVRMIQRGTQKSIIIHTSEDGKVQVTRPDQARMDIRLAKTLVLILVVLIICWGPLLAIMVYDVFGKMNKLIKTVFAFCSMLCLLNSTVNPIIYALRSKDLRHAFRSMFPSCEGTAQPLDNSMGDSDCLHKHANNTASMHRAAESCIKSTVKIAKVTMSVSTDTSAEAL

As usually defined, the Kd is the equilibrium constant for the complex coming apart. The term EC50 denotes the concentration at which the effect is half-maximal. The low end stands for greater potency, the high end for weaker potency. `CCCCCc1cc2c(c3c1CCCO3)C1C[C@H](O)CC[C@H]1C(C)(C)O2` (stereo partly drawn) came in with a dissociation constant Kd in test [1] of 1.67 nM. This compound also had a concentration giving a half-maximal response (EC50) in test [2] of 8.35 nM.

In turn, `C=C1CC[C@@H]2C(C1)c1c(cc(CCCCC)c3c1OCCC3)OC2(C)C` (stereo partly drawn) displayed a Kd in test [1] of 2.49 nM. The same compound returned an EC50 in test [2] of 28.6 nM. The compound also came in with a Temperature in test [3] of -3.6 °C. Moreover, the Ratio in test [4] turned out to be 4.4.

The term Ki denotes a dissociation constant, usually derived from enzyme kinetics or from competition with a known ligand. The compound `CCCCCc1cc2c(c3c1CCCO3)C1CC(=O)CC[C@H]1C(C)(C)O2` (stereo partly drawn) registered a Kd in test [1] of 1.72 nM. The compound further returned a Temperature in test [5] of -2.9 °C. The compound further registered an EC50 in test [2] of 7.23 nM. In addition, in test [6], the Ki was determined as 90 nM. For the same compound, the Ratio in test [4] amounted to 3.9.

In test [1], `CCCCCc1cc2c(c3c1CCCO3)C1CC=CC[C@H]1C(C)(C)O2` (stereo partly drawn) registered a Kd of 2.97 nM. In test [2], a half-maximal response (EC50) required 16.5 nM. The Temperature in test [7] was -1.2 °C. In test [6], this compound displayed a Ki of 364 nM. Besides, in test [4], the Ratio amounted to 2.8.

Consider `CCCCCc1cc2c(c3c1CCCO3)C1C[C@@H](O)CC[C@H]1C(C)(C)O2` (stereo partly drawn), for which, in test [1], binding was characterised by a dissociation constant (Kd) of 1.67 nM. In test [2], this compound returned a concentration for a half-maximal effect (EC50) of 83.5 nM.
